An excerpt weighted towards active compounds, which were near 2.3% of everything screened.
TRPC6 inh: mouse TRPC6 channel inhibition; Q61143; HEK293-TRPC6, membrane potential dye, ACh-evoked depolarization; active compounds read low; B-score at 10 µM; actives 1.1% (n = 310,000); AID 2553;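 active = B-score under library mean minus 3 SD, initial fluorescence not abnormally high, positive integrated signal ratio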;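 note: B-score derived from integrated fluorescence ratio over the kinetic read; more negative B-score means stronger inhibition of depolarization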
TRPC6 activator: mouse TRPC6 channel activation | actives 0.13% (n = 310,000) | B-score at 10 µM | HEK293-TRPC6 membrane potential dye fluorescence; active compounds read high;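 active = B-score of the integrated fluorescence ratio above library mean plus 3 SD, and starting fluorescence ratio within library mean plus 5 SD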;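 note: higher score means more depolarization so channel activation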
TRPC4 act: activators of mouse TRPC4 channel; AID 2237; Q9QUQ5; HEK293 TRPC4beta/mu-opioid, Fluo4 calcium fluorescence; active compounds read high; actives 0.49% (n = 310,000); B-score at 10 µM;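 active = B-score above 5 SD of library B-scores, and initial fluorescence ratio not above library mean plus 5 SD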;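 note: positive B-score marks a calcium rise read as TRPC4 activation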
Target sequence (Q9QUQ5 whole entry, looked up): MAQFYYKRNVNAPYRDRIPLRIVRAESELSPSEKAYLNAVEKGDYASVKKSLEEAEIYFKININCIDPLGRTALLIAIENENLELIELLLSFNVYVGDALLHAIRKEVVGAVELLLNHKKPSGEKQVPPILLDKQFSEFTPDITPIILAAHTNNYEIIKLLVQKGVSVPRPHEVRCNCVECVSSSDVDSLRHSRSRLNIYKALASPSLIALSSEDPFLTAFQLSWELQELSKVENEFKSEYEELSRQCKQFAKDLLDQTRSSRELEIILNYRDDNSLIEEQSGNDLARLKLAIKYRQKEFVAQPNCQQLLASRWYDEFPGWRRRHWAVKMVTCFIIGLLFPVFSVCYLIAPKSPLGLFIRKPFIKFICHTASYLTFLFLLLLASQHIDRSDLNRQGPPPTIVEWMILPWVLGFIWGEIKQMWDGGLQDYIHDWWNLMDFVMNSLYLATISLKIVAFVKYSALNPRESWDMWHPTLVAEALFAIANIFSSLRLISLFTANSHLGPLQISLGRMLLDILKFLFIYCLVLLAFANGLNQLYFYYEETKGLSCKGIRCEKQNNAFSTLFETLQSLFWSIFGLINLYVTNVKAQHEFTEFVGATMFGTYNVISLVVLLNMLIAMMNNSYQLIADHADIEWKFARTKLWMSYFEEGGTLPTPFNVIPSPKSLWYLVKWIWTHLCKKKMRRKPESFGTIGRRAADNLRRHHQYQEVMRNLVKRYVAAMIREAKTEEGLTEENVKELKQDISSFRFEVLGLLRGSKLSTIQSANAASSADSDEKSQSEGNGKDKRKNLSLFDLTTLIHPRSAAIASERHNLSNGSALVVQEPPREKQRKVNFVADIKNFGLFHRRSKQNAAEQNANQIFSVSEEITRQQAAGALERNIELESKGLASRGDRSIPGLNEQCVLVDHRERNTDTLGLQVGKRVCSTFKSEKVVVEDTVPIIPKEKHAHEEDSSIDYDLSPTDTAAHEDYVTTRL
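Test system: HEK293 cells stably co-expressing mouse TRPC4beta and mu-opioid receptor | Schedule: Fluo4 dye loading 45 min at room temperature, 110 s recording | Measured by: Kinetic Fluo4 calcium fluorescence, 5 s baseline at 1 Hz | Evaluation: B score of integrated ratio | Controls: Buffer (low) and maximal DAMGO (high)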
TRPC4 potent: allosteric potentiators of mouse TRPC4 channel. AID 2227. actives 0.42% (n = 310,000). B-score at 10 µM. Q9QUQ5. HEK293 TRPC4beta/mu-opioid, DAMGO EC20, Fluo-4 Ca2+ flux; active compounds read high;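 active = B-score of calcium response area above 5 SD of library B-scores, with initial fluorescence ratio within 5 SD of library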;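 note: B-score of integrated fluorescence ratio over time as area under calcium response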
TRPC4 inh: blocks the mouse TRPC4 cation channel; Q9QUQ5; HEK293 TRPC4beta/mu-opioid, DAMGO-evoked Fluo4 calcium flux; active compounds read low; B-score at 10 µM; actives 0.39% (n = 300,000);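 active = B-score over 3 SD under the library average, no early fluorescence shift, positive overall ratio signal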
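Assay system: HEK293 cells with stable TRPC4beta plus mu-opioid receptor expression; Probe or stimulus: DAMGO in two steps, submaximal then maximal; Dosing: single-point compound dosing; Measured by: Fluo4 calcium-dye fluorescence, kinetic read; Read-out basis: B score from integrated Fluo4 fluorescence ratio.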
TRPC4 sel inh 2: second selectivity test of TRPC6 inhibitors: effect on mouse TRPC4; actives 42% (n = 920); shares compounds with TRPC6 inh; AID 2776; HEK293 TRPC4/MOR, membrane potential dye fluorescence; channel activated by saturating DAMGO dose; inhibition, % at 10 µM;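 active = compounds whose fluorescence signal differed from control wells by over 3 SD, either direction, in both duplicate plates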
TRPC4 spec: mouse TRPC4 off-target activity of TRPC6 inhibitors; HEK293 TRPC4/mu-opioid, membrane potential fluorescence; shares compounds with TRPC6 inh; activity change, negative = inhibition, % at 10 µM; actives 61% (n = 920);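 active = rise or fall in signal beyond 3 SD of buffer-only wells in both replicate plates, either sign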;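 note: integrated kinetic ratio of fluorescence range over baseline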
HEK293 MPD ctr 2-1: second check of TRPC6 inhibitor effects in parental HEK293 cells; shares compounds with TRPC6 inh; parental HEK293 membrane potential dye fluorescence; maximal acetylcholine challenge after compound addition; signal change vs control, % at 10 µM; actives 31% (n = 920); AID 2779;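 active = membrane potential signal moving either way by over 3 SD of the maximum-effect control, in both duplicate plates, meaning non-specific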
HEK293 MPD ctr-1: parental HEK293 nonspecific activity of TRPC6 inhibitors; actives 60% (n = 920); parental HEK293 membrane potential dye fluorescence; shares compounds with TRPC6 inh; membrane potential signal change, % at 10 µM;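 active = membrane potential signal shifting up or down by more than 3 SD of buffer-only wells, on both duplicate plates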
HEK293 MPD ctr-2: counter-screen for TRPC6 modulators: effect in parental HEK293 cells; shares compounds with TRPC6 inh; membrane potential dye fluorescence; membrane potential signal change, % at 10 µM; actives 51% (n = 2,400); AID 488924;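 active = membrane potential signal moves up or down beyond 5 SD from buffer-only wells, on both duplicate plates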
HEK293 MPD ctr 2-2: second check of TRPC6 modulator effects in parental HEK293 cells. shares compounds with TRPC6 inh. membrane potential dye fluorescence; after compound, maximal acetylcholine stimulation. actives 14% (n = 2,400). AID 488926. inhibition, % at 10 µM;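 active = membrane potential signal drops by more than 5 SD from the mean control signal, in both duplicate plates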;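 note: plate controls were acetylcholine ECmax control wells for no effect and buffer only wells for full effect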
TRPC4/MOR mod: tests whether TRPC6 modulators also affect mouse TRPC4; actives 69% (n = 2,400); shares compounds with TRPC6 inh; percent change from control (negative = decrease, positive = increase), % at 10 µM; HEK293 TRPC4/mu-opioid, membrane potential fluorescence; AID 488927;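 active = membrane potential signal moved up or down beyond 5 SD of buffer control wells, in both duplicate plates, actives on both sides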;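 note: plate controls were assay buffer wells for no effect and DAMGO maximal-effect wells for full effect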
TRPC4 ctr inh 2: mouse TRPC4 off-target activity of TRPC6 modulators, second screen. shares compounds with TRPC6 inh. HEK293 TRPC4/mu-opioid, membrane potential dye fluorescence; stimulated with maximal-effect DAMGO. inhibition, % at 10 µM. actives 55% (n = 2,400). AID 488928;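 active = drop in membrane potential signal beyond 5 SD of the control wells in both duplicate plates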;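 note: TRPC4 counter screen for TRPC6 hits run under conditions tuned for TRPC6 not TRPC4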
TRPC6 block conf: mouse TRPC6 inhibitor confirmation; shares compounds with TRPC6 inh; HEK293-TRPC6, membrane potential dye, ACh-evoked depolarization; inhibition, % at 10 µM; actives 43% (n = 3,300); AID 488960;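 active = fluorescence ratio falls more than 5 SD below the full-stimulation control mean, in both duplicate runs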;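 note: integrated fluorescence ratio of peak minus minimum over baseline after agonist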
TRPC6 act conf: confirmation of mouse TRPC6 activators; shares compounds with TRPC6 inh; HEK293-TRPC6 membrane potential dye fluorescence, FDSS; activation, % at 10 µM; actives 11% (n = 2,800);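 active = ratio signal rise beyond 5 SD above unstimulated control wells' mean, seen in both duplicate runs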;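 note: plate controls were buffer EC0 wells for no effect and acetylcholine ECmax response for full effect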
An asterisk follows results filed as active; i = inactive; / = no result given; + = active, no number.

SMILES	TRPC6 inh	TRPC6 activator	TRPC4 act	TRPC4 potent	TRPC4 inh	HEK293 MPD ctr-2	HEK293 MPD ctr 2-2	TRPC4/MOR mod	TRPC4 ctr inh 2	TRPC6 block conf	TRPC6 act conf	others
C/C=C/c1ccc(OCC(=O)N(CCOC)c2c(N)n(CCCC)c(=O)[nH]c2=O)c(OC)c1	i	i	i	i	i	/	/	/	/	/	/
CCOC(=O)C1CCCN(C(=O)c2cc3c(C)nc4ccccc4c3o2)C1 (stereo unspecified)	-6.9*	i	i	i	i	/	/	/	/	61%*	i	TRPC4 sel inh 2=i;TRPC4 spec=4.0%*;HEK293 MPD ctr 2-1=i;HEK293 MPD ctr-1=3.1%*
CSc1ccccc1OC1CCN(Cc2ccccc2)CC1	i	12*	i	i	i	196%*	i	40%*	63%*	i	77%*
CCOc1ccccc1CN1CCNC(=O)C1CC(=O)NCCC1=CCCCC1 (stereo unspecified)	i	i	i	i	i	/	/	/	/	/	/
Cc1cc(OCC(=O)OCC(=O)Nc2cc(C(F)(F)F)ccc2N2CCOCC2)ccc1Cl	i	i	i	i	i	/	/	/	/	/	/
COc1ccc2sc(N(CCN(C)C)C(=O)c3cc(Cl)sc3Cl)nc2c1	i	i	i	i	i	/	/	/	/	/	/
Cc1nonc1NC(=O)CSc1ccccn1	-5.7*	i	i	i	i	i	i	i	i	i	i
O=[N+]([O-])c1cccc(C(=Nc2cccc(Cl)c2)NO)c1	-8.8*	i	i	i	i	/	/	/	/	i	i	TRPC4 sel inh 2=i;TRPC4 spec=i;HEK293 MPD ctr 2-1=i;HEK293 MPD ctr-1=i
O=c1[nH]c2ccc(S(=O)(=O)N3CCN(c4ccccc4F)CC3)cc2s1	-8*	i	i	i	i	/	/	/	/	i	i	TRPC4 sel inh 2=i;TRPC4 spec=0.3%*;HEK293 MPD ctr 2-1=226%*;HEK293 MPD ctr-1=i
COc1cccc(C2CC(C(F)(F)F)n3ncc(C(=O)NCC4CCCO4)c3N2)c1 (stereo unspecified)	-5.6*	i	i	i	i	i	i	i	i	i	i
CCCCSc1nc2[nH]ncc2c(=O)[nH]1	i	i	i	i	i	/	/	/	/	/	/
Cc1c(CCOC(=O)c2ccccc2)sc[n+]1Cc1ccccc1	-9.5*	i	i	i	i	/	/	/	/	61%*	i	TRPC4 sel inh 2=i;TRPC4 spec=i;HEK293 MPD ctr 2-1=42%*;HEK293 MPD ctr-1=i
O=C(CSc1nn(-c2ccccc2)c(=S)s1)Nn1cnnc1	i	i	i	i	i	/	/	/	/	/	/
CC1CCN(C(=O)N2c3ccccc3Sc3ccccc32)CC1	i	i	i	i	i	/	/	/	/	/	/
O=C(Oc1ccc(F)c(F)c1)c1ccc2c(=O)n3c(nc2c1)CCC3	-5.1*	i	i	i	i	i	i	i	i	i	i
O=C(Nc1ccc(CN2CCS(=O)(=O)CC2)cc1)c1ccc(Cl)cc1	i	i	i	i	i	/	/	/	/	/	/
COc1ccccc1C(=O)Nc1c(C(=O)N(CCN(C)C)Cc2ccco2)oc2ccccc12	i	i	i	i	i	/	/	/	/	/	/
Cc1ccc(S(=O)(=O)Nc2nc3ccccc3nc2NCC2CCCO2)c(C)c1 (stereo unspecified)	i	14*	i	i	i	i	i	i	i	i	i
COc1ccc(-n2c(SCC(=O)NCC3CCCO3)nc3c(c2=O)SC(C)C3)cc1 (stereo unspecified)	i	i	i	i	i	/	/	/	/	/	/
N#Cc1c2ccc(O)cc2n2ccccc12	-6.8*	16*	i	i	i	436%*	86%*	55%*	i	64%*	126%*
CCN1C(=O)/C(=C/C=C2\N(CC)c3cc(S(=O)(=O)N(C)C)ccc3N2c2ccccc2)SC1=S	i	16*	i	20*	i	366%*	i	87%*	i	i	i
Cc1scc2c1N(C(=O)CN1CCN(C)CC1)c1ccccc1NC2=O	-6.5*	i	i	i	i	i	86%*	i	i	78%*	i
CCCn1c(=N)n(CC(=O)c2ccc(Cl)cc2)c2ccccc21	-7.3*	i	i	i	i	/	/	/	/	i	i	TRPC4 sel inh 2=26%*;TRPC4 spec=35%*;HEK293 MPD ctr 2-1=258%*;HEK293 MPD ctr-1=3.4%*
CCOC(=O)c1c(CNc2ccncc2)n(C)c2cc(Br)c(O)cc12	-8.3*	i	i	i	i	/	/	/	/	60%*	i	TRPC4 sel inh 2=70%*;TRPC4 spec=-27%*;HEK293 MPD ctr 2-1=-46%*;HEK293 MPD ctr-1=-370%*
OC(c1cc(-c2ccc(C(F)(F)F)cc2)nc(C(F)(F)F)c1)C1CCCCN1 (stereo unspecified)	-5.9*	i	43*	i	i	i	57%*	-10%*	54%*	i	i
CCC(=O)Nc1c(-c2ccccc2)c(=O)c2ccccc2n1C	i	i	i	i	i	/	/	/	/	/	/
O=C(c1ccco1)N1N=C(c2ccccc2)CC1c1ccc2nccnc2c1 (stereo unspecified)	i	i	i	i	i	/	/	/	/	/	/
Cc1nn(CC(=O)Nc2ccc(N3CCOCC3)cc2)c(C)c1Cl	i	i	i	i	i	/	/	/	/	/	/
CCOC(=O)N1CCC(n2c(SCC(=O)OCc3ccccc3)nc3ccsc3c2=O)CC1	i	i	i	i	i	/	/	/	/	/	/

Compound activity as filed in PubChem BioAssay.
